Screening results (PubChem BioAssay)
Compounds with a hit are over-represented: about 1.7% of the library has one in this group of screens.
HNF4A DNA FP: change in binding of human HNF4 alpha to DNA. P41235. HNF4a-FITC DNA binding, fluorescence polarization, 1 h. activity change, % at 10 µM. 360,000 compounds, 0.3% hits. AID 1224865; in the data active = activity change above about 30%, passing the limit was not always enough
Rpn11 inh: blocks the human proteasome subunit Rpn11; O00487; human 26S proteasome, Ub4-pepOG fluorescence polarization; 20S core pre-blocked with epoxomicin; inhibition, % at 20 µM; 360,000 compounds, 0.59% hits; AID 588493;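 active = inhibition at 20 µM, scaled to each plate's controls, above about 33%, limit read from the data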
TPT1 inhibitor: inhibitors of Candida albicans tRNA 2'-phosphotransferase TPT1; 300,000 compounds, 0.81% hits; inhibition, % at 5 µM; recombinant caTPT1, FP RNA substrate dephosphorylation;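 active = inhibition above the mean of all tested compounds plus 3 SD, set per screening campaign, cut at about 24% in these data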;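 also: plate controls were DMSO alone for no effect and ferristatin control at 100 nM for full effect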
CSN inh: inhibitors of human CSN-mediated cullin deneddylation; Q92905; Purified CSN, SCF-Nedd8-OG deneddylation, fluorescence polarization; inhibition, % at 12.5 µM; 360,000 compounds, 0.38% hits; AID 651999;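 active = pattern-corrected inhibition above about 35%, with an unprinted fluorescence ratio check between 0.5 and 1.5, limit read from the data, passing the limit was not always enough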;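 also: 0% = enzyme with substrate and 100% = substrate without enzyme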
Target sequence (Q92905 whole entry, looked up, one chain of several): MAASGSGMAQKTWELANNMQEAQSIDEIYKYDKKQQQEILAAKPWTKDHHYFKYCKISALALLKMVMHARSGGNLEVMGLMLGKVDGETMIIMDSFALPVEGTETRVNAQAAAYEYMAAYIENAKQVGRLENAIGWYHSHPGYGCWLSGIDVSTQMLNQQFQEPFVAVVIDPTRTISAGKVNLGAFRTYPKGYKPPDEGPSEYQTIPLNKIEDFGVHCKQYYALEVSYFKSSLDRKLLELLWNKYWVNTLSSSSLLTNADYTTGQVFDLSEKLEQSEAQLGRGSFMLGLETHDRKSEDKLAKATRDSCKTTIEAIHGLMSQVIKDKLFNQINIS
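Detection – fluorescence polarization · System – HEK293T-derived human Csn5 enzyme · Controls – substrate-only high control, full reaction low control · Timing – 90 min, room temperature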
IDE cell activ: boosts human insulin-degrading enzyme activity in HEK cells | P14735 | FAbeta-B cleavage, fluorescence polarization; 0% vehicle, 100% cell-free pure enzyme wells | activation, % at 5.96 µM | 340,000 compounds, 0.073% hits;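 active = activation above the mean of all tested compounds plus 3 SD, set per screening campaign, cut at about 17% in these data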
IDE cell inh: inhibitors of human insulin-degrading enzyme in cells | P14735 | HEK cells, FAbetaB cleavage, fluorescence polarization | inhibition, % at 5.59 µM | 320,000 compounds, 0.41% hits;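 active = percent inhibition above the average of all tested compounds plus 3 SD, set per screening campaign, cut at about 16% in these data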;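 also: IDE supplied by intact live HEK cells; FP after avidin binding of uncleaved biotin substrate so inhibition keeps polarization high; 0% = DMSO wells and 100% = 60 µM reference IDE inhibitor Ii1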
Starred values were filed as active, the others as inactive.

How did CCOc1ccc2nc(SCC(=O)NNC(=O)c3ccco3)c(C)cc2c1 do in these assays?
HNF4A DNA FP: 5; Rpn11 inh: -4; TPT1 inhibitor: 1; CSN inh: 0; IDE cell activ: 0; IDE cell inh: 0

How did CC(=O)Oc1ccc(C(c2ccc(OC(C)=O)cc2)c2ccccn2)cc1 do in these assays?
HNF4A DNA FP: 0; Rpn11 inh: -1; TPT1 inhibitor: -3; CSN inh: -3; IDE cell activ: -1; IDE cell inh: 4

How did CN(CC(=O)Nc1ccc(F)cc1)C(=O)c1cc(-c2ccco2)nc2ccccc12 do in these assays?
HNF4A DNA FP: -19; Rpn11 inh: 8; TPT1 inhibitor: 2; CSN inh: 53*; IDE cell activ: -5; IDE cell inh: 6

What do the screens show for `O=C1c2cc(Cl)ccc2OC2(CCNCC2)C12CC(c1ccc(Cl)cc1)=NO2` (stereo not given)?
HNF4A DNA FP: 18; Rpn11 inh: 13; TPT1 inhibitor: -6; CSN inh: 68*; IDE cell activ: 4; IDE cell inh: 1

What do the screens show for `O=C(Nc1ccc2c(c1)OCCO2)C1CCC1`?
HNF4A DNA FP: 68*; Rpn11 inh: -4; TPT1 inhibitor: 0; CSN inh: -8; IDE cell activ: 5; IDE cell inh: -2

Results for CCOC(=O)c1c(NC(=O)COC(=O)c2ccc(NC(=O)CC#N)cc2)sc(C(=O)NC)c1C ?
HNF4A DNA FP: -15; Rpn11 inh: 29; CSN inh: 40*; IDE cell activ: -2; IDE cell inh: -2

Results for COc1cccc(=O)c2c(C)n(CC(=O)c3ccccc3)c(C)c12 ?
HNF4A DNA FP: -20; Rpn11 inh: 16; TPT1 inhibitor: 30*; CSN inh: 7; IDE cell activ: 0; IDE cell inh: 6

How did O=C(Nc1cccc(-c2nnc(-c3ccco3)o2)c1)c1ccccc1 do in these assays?
HNF4A DNA FP: 1; Rpn11 inh: -2; TPT1 inhibitor: -2; CSN inh: 2; IDE cell inh: -3

Results for CCN(C(=S)Nc1ccc(C(C)=O)cc1)C1CCCCC1 ?
HNF4A DNA FP: 1; Rpn11 inh: 10; TPT1 inhibitor: 1; CSN inh: 48*; IDE cell activ: 1; IDE cell inh: -6

What do the screens show for `CN(C)c1ccc(S(=O)(=O)N2CCCCC2)cc1NC(=O)CCNC(=O)c1ccccc1Cl`?
HNF4A DNA FP: 4; Rpn11 inh: 0; CSN inh: -1; IDE cell activ: 1

Results for O=C1OC(c2cccs2)=N/C1=C\c1ccc(-c2ccccc2Cl)o1 ?
HNF4A DNA FP: 17; Rpn11 inh: 87*; CSN inh: 23; IDE cell activ: 0

Results for Cn1c(O)c(/C=C2\C=Nc3ccccc32)sc1=Nc1ccc(C(=O)O)cc1 ?
HNF4A DNA FP: -5; Rpn11 inh: 0; TPT1 inhibitor: 1; CSN inh: 4; IDE cell activ: 3; IDE cell inh: -2

How did CC(C)CCNc1nnnc2c1sc1nc(N3CCOCC3)c3c(c12)CC(C)(C)SC3 do in these assays?
HNF4A DNA FP: -1; Rpn11 inh: 3; TPT1 inhibitor: 3; CSN inh: 60*; IDE cell activ: -8; IDE cell inh: 1

How did COc1ccc(C(=O)NC(=S)Nc2ccc(N3CCOCC3)cc2)cc1Cl do in these assays?
HNF4A DNA FP: 0; Rpn11 inh: 9; TPT1 inhibitor: -1; CSN inh: 2; IDE cell activ: 5; IDE cell inh: -1

How did CN(C)S(=O)(=O)c1cccc(NC(=O)CSc2ncnc3ccccc23)c1 do in these assays?
HNF4A DNA FP: -3; Rpn11 inh: 1; TPT1 inhibitor: 0; CSN inh: 5; IDE cell activ: -9; IDE cell inh: 4

How did COc1cccc(C(=O)/C=C/Nc2ccc(S(=O)(=O)Nc3onc(C)c3C)cc2)c1 do in these assays?
HNF4A DNA FP: 85*; Rpn11 inh: 20; TPT1 inhibitor: -3; CSN inh: -9; IDE cell activ: 6; IDE cell inh: 0

How did O=C(NC1CC1)c1cccc2c1C(=O)c1ccc(N3CCC(N4CCCCC4)CC3)cc1S2(=O)=O do in these assays?
HNF4A DNA FP: 45; CSN inh: 43*
